Consider 7 molecules from ChEMBL document CHEMBL4011598, “Sulfonamides as Selective NaV1.7 Inhibitors: Optimizing Potency and Pharmacokinetics While Mitigating Metabolic Liabilities” (J Med Chem, 2017).

For one series, the system named is Rattus norvegicus. As to the kind of experiment: Unbound clearance in rat at 0.5 mg/kg, iv. Format: ADME, organism-based. Particulars: in vivo. An outline of the steps:
(§1)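 Male rats given a single 0.5 mg/kg iv dose in DMSO. Unbound clearance (CLu) is total clearance divided by fu, the unbound fraction in plasma.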
Molecule `COc1cc(-c2cccc(F)c2)c(Cl)cc1-c1[nH]c(=O)cc2cc(S(=O)(=O)Nc3ccon3)ccc12` came in with a CL free of 1500 L/h/kg.

The target in a further series is Sodium channel protein type 5 subunit alpha (Homo sapiens, UniProt Q14524). Nature of the series: Inhibition of human Nav1.5 expressed in HEK293 cells assessed as reduction in peak inward current by ionworks quattro electrophysiology assay. It is filed as cell-based.
Chain of Sodium channel protein type 5 subunit alpha (Q14524 whole entry): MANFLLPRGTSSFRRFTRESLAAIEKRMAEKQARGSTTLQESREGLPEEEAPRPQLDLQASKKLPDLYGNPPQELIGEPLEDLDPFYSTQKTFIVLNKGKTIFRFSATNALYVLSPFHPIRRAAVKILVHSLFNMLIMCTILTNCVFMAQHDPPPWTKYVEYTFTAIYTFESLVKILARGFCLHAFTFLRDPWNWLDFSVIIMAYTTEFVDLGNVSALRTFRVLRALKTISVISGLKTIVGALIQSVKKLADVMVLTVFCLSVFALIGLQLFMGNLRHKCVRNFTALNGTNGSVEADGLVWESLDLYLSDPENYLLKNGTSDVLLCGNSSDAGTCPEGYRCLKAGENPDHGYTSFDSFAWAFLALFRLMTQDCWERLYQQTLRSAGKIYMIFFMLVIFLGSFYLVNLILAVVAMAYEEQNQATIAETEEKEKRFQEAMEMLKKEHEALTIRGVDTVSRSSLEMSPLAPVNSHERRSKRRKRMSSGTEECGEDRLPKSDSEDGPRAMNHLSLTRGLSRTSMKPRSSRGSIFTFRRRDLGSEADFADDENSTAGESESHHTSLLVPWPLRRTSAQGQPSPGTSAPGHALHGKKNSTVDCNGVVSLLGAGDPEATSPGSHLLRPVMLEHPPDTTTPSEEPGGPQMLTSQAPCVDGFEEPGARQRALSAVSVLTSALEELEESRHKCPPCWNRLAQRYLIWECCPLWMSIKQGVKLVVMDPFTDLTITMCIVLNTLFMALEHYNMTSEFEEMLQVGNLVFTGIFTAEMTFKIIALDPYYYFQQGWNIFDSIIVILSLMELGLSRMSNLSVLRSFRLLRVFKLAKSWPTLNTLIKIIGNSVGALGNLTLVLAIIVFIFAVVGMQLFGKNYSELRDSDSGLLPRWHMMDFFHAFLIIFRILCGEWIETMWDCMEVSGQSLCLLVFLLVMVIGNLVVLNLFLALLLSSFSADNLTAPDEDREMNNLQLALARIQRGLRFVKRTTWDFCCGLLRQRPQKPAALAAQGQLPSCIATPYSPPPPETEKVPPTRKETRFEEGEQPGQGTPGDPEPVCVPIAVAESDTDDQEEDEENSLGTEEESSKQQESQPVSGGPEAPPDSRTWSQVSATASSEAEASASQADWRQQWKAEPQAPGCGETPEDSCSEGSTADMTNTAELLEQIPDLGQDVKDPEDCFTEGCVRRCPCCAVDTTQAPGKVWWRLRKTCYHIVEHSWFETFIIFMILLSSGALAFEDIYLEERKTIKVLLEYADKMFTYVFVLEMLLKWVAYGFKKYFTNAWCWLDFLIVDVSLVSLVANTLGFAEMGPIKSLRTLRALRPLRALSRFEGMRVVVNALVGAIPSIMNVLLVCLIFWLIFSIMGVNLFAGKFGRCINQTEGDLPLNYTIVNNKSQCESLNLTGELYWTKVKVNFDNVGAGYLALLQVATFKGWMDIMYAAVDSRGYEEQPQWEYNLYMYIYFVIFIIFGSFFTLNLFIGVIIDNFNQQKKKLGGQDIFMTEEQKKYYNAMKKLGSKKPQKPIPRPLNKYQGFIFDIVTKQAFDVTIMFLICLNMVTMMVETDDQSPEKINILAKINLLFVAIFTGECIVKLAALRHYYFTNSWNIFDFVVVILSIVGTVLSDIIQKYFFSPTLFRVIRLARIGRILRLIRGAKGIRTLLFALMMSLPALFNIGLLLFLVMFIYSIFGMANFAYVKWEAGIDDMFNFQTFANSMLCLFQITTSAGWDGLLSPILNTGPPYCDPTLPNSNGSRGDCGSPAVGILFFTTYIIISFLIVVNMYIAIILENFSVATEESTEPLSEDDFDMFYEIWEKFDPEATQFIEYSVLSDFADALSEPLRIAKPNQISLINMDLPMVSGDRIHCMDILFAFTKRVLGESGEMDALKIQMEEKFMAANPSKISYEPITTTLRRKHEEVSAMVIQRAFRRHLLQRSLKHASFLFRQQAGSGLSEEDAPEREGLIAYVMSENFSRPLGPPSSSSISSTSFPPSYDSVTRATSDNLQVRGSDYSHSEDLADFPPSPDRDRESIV
Conditions: not given
As for `COc1cc(-c2cccc(F)c2)c(Cl)cc1-c1nccc2cc(S(=O)(=O)Nc3ncco3)ccc12`, the IC50 (commonly the concentration needed to halve the response being measured) was over 10 µM.
Same read-out and setting: to `COc1cc(-c2cccc(F)c2)c(Cl)cc1-c1nccc2cc(S(=O)(=O)Nc3ncns3)ccc12` belongs 1.5 µM; to `COc1cc(-c2ccc(Cl)c(C)c2)c(F)cc1-c1nccc2cc(S(=O)(=O)Nc3ccon3)ccc12`, over 10 µM; to `COc1cc(-c2cccc(C)c2)c(F)cc1-c1nccc2cc(S(=O)(=O)Nc3ccon3)ccc12`, over 10 µM.
In the case of `COc1cc(-c2cc(F)cc(F)c2)c(F)cc1-c1nccc2cc(S(=O)(=O)Nc3ccon3)ccc12`, the IC50 was over 10 µM.
Still for that read-out and setting: next, `COc1cc(-c2ccc(C(F)(F)F)cc2)c(F)cc1-c1nccc2cc(S(=O)(=O)Nc3ccon3)ccc12`: over 10 µM; `COc1cc(-c2cccc(F)c2)c(Cl)cc1-c1[nH]c(=O)cc2cc(S(=O)(=O)Nc3ccon3)ccc12`: 0.82 µM.

A further series deals with Canis familiaris. Nature of the series: Unbound clearance in dog at 0.25 mg/kg, iv. It is filed as ADME, organism-based, Canis lupus familiaris. The note with it: in vivo. The essentials: (§2)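 Male dogs received a single 0.25 mg/kg iv dose in DMSO. Unbound clearance (CLu) is total clearance divided by fu, the unbound fraction in plasma.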
For the molecule `COc1cc(-c2cccc(F)c2)c(Cl)cc1-c1[nH]c(=O)cc2cc(S(=O)(=O)Nc3ccon3)ccc12`, the CL free was 510 L/h/kg.

Test system in the next series: not listed separately
Nature of the series: Intrinsic clearance in human liver microsomes at 1 uM after 1 to 40 mins in presence of NADPH by LC-MS/MS analysis. Particulars: read-out: CLH. It is filed as ADME, microsome. Background: Liver microsomes are a subcellular fraction often used to study metabolism.
On to `COc1cc(-c2cccc(F)c2)c(Cl)cc1-c1nccc2cc(S(=O)(=O)Nc3ncco3)ccc12`, for which the microsomal CLint at 1 µM is 46 µL/min/mg.
On to `COc1cc(-c2cccc(F)c2)c(Cl)cc1-c1nccc2cc(S(=O)(=O)Nc3ncns3)ccc12`, for which the microsomal CLint at 1 µM is under 14 µL/min/mg.
On to `COc1cc(-c2ccc(Cl)c(C)c2)c(F)cc1-c1nccc2cc(S(=O)(=O)Nc3ccon3)ccc12`, for which the microsomal CLint at 1 µM was determined as 35 µL/min/mg.
On to `COc1cc(-c2cccc(C)c2)c(F)cc1-c1nccc2cc(S(=O)(=O)Nc3ccon3)ccc12`, for which the microsomal CLint at 1 µM came out at 36 µL/min/mg.
For `COc1cc(-c2cc(F)cc(F)c2)c(F)cc1-c1nccc2cc(S(=O)(=O)Nc3ccon3)ccc12`, the microsomal CLint at 1 µM was determined as 30 µL/min/mg.
On to `COc1cc(-c2ccc(C(F)(F)F)cc2)c(F)cc1-c1nccc2cc(S(=O)(=O)Nc3ccon3)ccc12`, for which the microsomal CLint at 1 µM was under 14 µL/min/mg.
Turning to `COc1cc(-c2cccc(F)c2)c(Cl)cc1-c1[nH]c(=O)cc2cc(S(=O)(=O)Nc3ccon3)ccc12`, the microsomal CLint at 1 µM was under 14 µL/min/mg.

Test system in another series: not listed separately
Nature of the series: Intrinsic clearance in rat liver microsomes at 1 uM after 1 to 40 mins in presence of NADPH by LC-MS/MS analysis. Format: ADME, microsome. The note with it: read-out: CLH.
Turning to `COc1cc(-c2cccc(F)c2)c(Cl)cc1-c1nccc2cc(S(=O)(=O)Nc3ncco3)ccc12`, the microsomal CLint at 1 µM was found to be 98 µL/min/mg.
For `COc1cc(-c2cccc(F)c2)c(Cl)cc1-c1nccc2cc(S(=O)(=O)Nc3ncns3)ccc12`, the microsomal CLint at 1 µM is under 14 µL/min/mg.
Still for that read-out and setting: next, `COc1cc(-c2ccc(Cl)c(C)c2)c(F)cc1-c1nccc2cc(S(=O)(=O)Nc3ccon3)ccc12`: 21 µL/min/mg.
For `COc1cc(-c2cccc(C)c2)c(F)cc1-c1nccc2cc(S(=O)(=O)Nc3ccon3)ccc12`, the microsomal CLint at 1 µM was found to be 34 µL/min/mg.
Regarding `COc1cc(-c2cc(F)cc(F)c2)c(F)cc1-c1nccc2cc(S(=O)(=O)Nc3ccon3)ccc12`, the microsomal CLint at 1 µM was under 14 µL/min/mg.
On to `COc1cc(-c2ccc(C(F)(F)F)cc2)c(F)cc1-c1nccc2cc(S(=O)(=O)Nc3ccon3)ccc12`, for which the microsomal CLint at 1 µM is under 14 µL/min/mg.
In the case of `COc1cc(-c2cccc(F)c2)c(Cl)cc1-c1[nH]c(=O)cc2cc(S(=O)(=O)Nc3ccon3)ccc12`, the microsomal CLint at 1 µM was 18 µL/min/mg.

The target of the next series is T1, PXR (NR1I2) (Homo sapiens, UniProt O75469).
T1 sequence (O75469 whole entry): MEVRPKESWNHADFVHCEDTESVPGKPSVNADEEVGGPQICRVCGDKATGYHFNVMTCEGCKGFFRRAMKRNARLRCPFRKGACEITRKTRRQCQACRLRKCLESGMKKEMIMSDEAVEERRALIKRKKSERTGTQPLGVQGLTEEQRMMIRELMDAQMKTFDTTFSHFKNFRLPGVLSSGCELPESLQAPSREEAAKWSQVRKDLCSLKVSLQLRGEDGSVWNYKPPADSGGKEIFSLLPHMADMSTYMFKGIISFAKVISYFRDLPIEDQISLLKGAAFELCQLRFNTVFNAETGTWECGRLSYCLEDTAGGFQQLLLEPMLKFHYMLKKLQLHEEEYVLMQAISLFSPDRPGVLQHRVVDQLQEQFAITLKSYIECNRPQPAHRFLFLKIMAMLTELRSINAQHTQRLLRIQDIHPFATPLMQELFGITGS
As to the kind of experiment: Activation of human PXR at 10 uM in presence of rifampicin. The note with it: read-out: Activity. Format: ADME.
In the case of `COc1cc(-c2cccc(F)c2)c(Cl)cc1-c1nccc2cc(S(=O)(=O)Nc3ncco3)ccc12`, the activity at 10 µM came out at 38%.
`COc1cc(-c2cccc(F)c2)c(Cl)cc1-c1nccc2cc(S(=O)(=O)Nc3ncns3)ccc12`: the activity at 10 µM is 5.9%.
Consider `COc1cc(-c2ccc(Cl)c(C)c2)c(F)cc1-c1nccc2cc(S(=O)(=O)Nc3ccon3)ccc12`, for which the activity at 10 µM came to 1%.
Turning to `COc1cc(-c2cccc(C)c2)c(F)cc1-c1nccc2cc(S(=O)(=O)Nc3ccon3)ccc12`, the activity at 10 µM came out at 54%.
Turning to `COc1cc(-c2cc(F)cc(F)c2)c(F)cc1-c1nccc2cc(S(=O)(=O)Nc3ccon3)ccc12`, the activity at 10 µM was found to be 47%.
As to `COc1cc(-c2ccc(C(F)(F)F)cc2)c(F)cc1-c1nccc2cc(S(=O)(=O)Nc3ccon3)ccc12`, the activity at 10 µM was 0%.
As for `COc1cc(-c2cccc(F)c2)c(Cl)cc1-c1[nH]c(=O)cc2cc(S(=O)(=O)Nc3ccon3)ccc12`, the activity at 10 µM is 27%.

Test system in a further series: not listed separately
As to the kind of experiment: Total clearance in rat at 0.5 mg/kg, iv. It is filed as ADME, organism-based. The note with it: in vivo. An outline of the steps: as §1
As to `COc1cc(-c2cccc(F)c2)c(Cl)cc1-c1[nH]c(=O)cc2cc(S(=O)(=O)Nc3ccon3)ccc12`, the clearance – broadly, the volume of plasma or blood freed of the substance per unit of time – is 35 mL/min/kg.

Test system in a further series: not listed separately
As to the kind of experiment: Total clearance in dog at 0.25 mg/kg, iv. The note with it: in vivo. It is filed as ADME, organism-based, Canis lupus familiaris. An outline of the steps:
as §2
As to `COc1cc(-c2cccc(F)c2)c(Cl)cc1-c1[nH]c(=O)cc2cc(S(=O)(=O)Nc3ccon3)ccc12`, the clearance is 13.7 mL/min/kg.

The target of another series is Cytochrome P450 3A4 (Homo sapiens, UniProt P08684). As to the kind of experiment: Inhibition of CYP3A4 (unknown origin). It is filed as ADME.
Chain of Cytochrome P450 3A4 (P08684 whole entry): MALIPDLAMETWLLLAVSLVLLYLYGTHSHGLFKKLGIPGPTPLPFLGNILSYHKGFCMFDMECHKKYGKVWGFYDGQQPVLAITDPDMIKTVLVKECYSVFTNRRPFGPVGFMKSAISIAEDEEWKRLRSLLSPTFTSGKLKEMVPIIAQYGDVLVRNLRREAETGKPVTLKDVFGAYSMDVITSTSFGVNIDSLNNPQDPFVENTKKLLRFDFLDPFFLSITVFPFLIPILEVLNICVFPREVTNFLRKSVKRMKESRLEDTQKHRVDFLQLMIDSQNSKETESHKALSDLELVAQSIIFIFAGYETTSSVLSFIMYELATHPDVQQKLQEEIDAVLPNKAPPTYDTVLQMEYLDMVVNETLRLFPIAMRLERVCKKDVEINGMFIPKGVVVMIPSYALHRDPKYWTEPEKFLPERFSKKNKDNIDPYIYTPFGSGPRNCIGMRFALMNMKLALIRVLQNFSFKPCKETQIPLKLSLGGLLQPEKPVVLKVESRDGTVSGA
Conditions: not given
`COc1cc(-c2cccc(F)c2)c(Cl)cc1-c1nccc2cc(S(=O)(=O)Nc3ncco3)ccc12` yielded an IC50 of over 27000 nM.
In the case of `COc1cc(-c2cccc(F)c2)c(Cl)cc1-c1nccc2cc(S(=O)(=O)Nc3ncns3)ccc12`, the IC50 is 800 nM.

For a further series, the target named is Sodium channel protein type 9 subunit alpha (Homo sapiens, UniProt Q15858). As to the kind of experiment: Inhibition of human Nav1.7 expressed in HEK293 cells incubated for 3 to 5 mins at -125 mV holding potential by electrophysiology assay.
Chain of Sodium channel protein type 9 subunit alpha (Q15858 whole entry): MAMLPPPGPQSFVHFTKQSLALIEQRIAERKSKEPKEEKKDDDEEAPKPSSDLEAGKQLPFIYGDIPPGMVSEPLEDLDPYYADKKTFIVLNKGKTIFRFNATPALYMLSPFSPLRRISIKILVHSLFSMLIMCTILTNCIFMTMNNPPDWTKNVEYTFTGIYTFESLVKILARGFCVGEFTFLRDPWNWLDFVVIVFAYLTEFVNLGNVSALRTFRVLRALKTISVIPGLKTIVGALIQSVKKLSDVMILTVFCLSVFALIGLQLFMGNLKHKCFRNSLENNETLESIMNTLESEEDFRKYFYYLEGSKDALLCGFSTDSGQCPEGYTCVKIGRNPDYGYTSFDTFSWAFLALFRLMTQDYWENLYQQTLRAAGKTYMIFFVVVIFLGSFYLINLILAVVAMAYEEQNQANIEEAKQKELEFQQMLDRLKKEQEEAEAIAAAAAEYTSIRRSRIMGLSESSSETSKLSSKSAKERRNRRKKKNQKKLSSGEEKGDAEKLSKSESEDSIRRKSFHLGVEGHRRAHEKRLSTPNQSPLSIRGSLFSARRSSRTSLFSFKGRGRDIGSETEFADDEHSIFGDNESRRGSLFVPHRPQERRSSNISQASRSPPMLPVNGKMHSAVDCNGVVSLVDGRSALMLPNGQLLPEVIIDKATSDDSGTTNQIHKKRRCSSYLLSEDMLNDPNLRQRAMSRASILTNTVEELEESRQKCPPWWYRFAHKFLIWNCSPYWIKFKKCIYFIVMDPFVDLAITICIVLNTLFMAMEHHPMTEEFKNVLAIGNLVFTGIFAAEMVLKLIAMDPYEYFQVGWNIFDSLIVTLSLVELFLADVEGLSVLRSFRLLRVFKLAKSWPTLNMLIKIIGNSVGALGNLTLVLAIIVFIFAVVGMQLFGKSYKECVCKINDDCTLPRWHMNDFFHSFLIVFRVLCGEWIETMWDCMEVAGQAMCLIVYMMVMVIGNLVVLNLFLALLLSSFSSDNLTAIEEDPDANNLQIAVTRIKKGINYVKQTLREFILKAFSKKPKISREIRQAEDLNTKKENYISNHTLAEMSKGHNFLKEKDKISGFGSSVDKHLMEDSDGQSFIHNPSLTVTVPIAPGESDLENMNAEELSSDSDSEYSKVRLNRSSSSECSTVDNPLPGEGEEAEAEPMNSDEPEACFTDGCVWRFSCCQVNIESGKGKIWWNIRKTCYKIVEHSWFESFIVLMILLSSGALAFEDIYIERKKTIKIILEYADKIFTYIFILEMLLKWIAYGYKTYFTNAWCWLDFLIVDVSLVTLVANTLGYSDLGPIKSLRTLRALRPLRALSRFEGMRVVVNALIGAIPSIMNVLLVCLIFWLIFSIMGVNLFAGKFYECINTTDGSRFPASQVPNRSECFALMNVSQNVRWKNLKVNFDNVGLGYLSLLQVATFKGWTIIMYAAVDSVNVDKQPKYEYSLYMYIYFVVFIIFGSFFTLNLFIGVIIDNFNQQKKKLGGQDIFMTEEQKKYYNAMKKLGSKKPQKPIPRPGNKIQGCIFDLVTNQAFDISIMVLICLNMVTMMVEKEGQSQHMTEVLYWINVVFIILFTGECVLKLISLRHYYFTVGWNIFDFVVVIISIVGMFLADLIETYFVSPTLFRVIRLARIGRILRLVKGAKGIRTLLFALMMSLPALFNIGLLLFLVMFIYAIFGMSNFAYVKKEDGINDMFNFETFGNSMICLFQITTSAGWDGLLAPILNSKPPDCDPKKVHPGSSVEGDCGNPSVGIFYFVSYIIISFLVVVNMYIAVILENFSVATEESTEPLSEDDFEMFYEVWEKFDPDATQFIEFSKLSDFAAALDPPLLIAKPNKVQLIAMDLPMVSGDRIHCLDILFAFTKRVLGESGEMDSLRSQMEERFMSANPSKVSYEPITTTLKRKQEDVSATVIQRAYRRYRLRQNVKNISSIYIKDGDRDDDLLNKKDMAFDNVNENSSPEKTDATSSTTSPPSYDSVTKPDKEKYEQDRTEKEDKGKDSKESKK
Conditions: not given
Format: cell-based.
On to `COc1cc(-c2cccc(C)c2)c(F)cc1-c1nccc2cc(S(=O)(=O)Nc3ccon3)ccc12`, for which the IC50 stood at 47 nM.
Still for that read-out and setting: next, `COc1cc(-c2cc(F)cc(F)c2)c(F)cc1-c1nccc2cc(S(=O)(=O)Nc3ccon3)ccc12`: 40 nM.
